Assay results from the EternaBench riboswitch data.

Tested on: MS2 coat protein
Assay: apparent Kd, MS2 coat protein; higher = weaker binding; RNA-MaP array; tryptophan 2.4 mM where present
Summary of the method: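 Each design was made on Illumina sequencing-chip clusters by stalled E. coli RNA polymerase and titrated with SNAP-549-labelled MS2 coat protein from 0.7 or 1.5 nM, doubling to 3 µM, in the absence and then the presence of constant ligand. The buffer was 100 mM Tris-HCl pH 7.5, 80 mM KCl, 4 mM MgCl2, BSA, DTT, yeast tRNA and Tween-20. The apparent Kd is the median of filtered per-cluster fits of binding curves, with green signal normalised to red-channel RNA signal and control-cluster median Fmax.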

[1] = designed as: OFF switch for tryptophan, no ligand
[2] = ligand present: tryptophan, designed as: OFF switch for tryptophan
[3] = designed as: ON switch for tryptophan, no ligand
[4] = ligand present: tryptophan, designed as: ON switch for tryptophan

Sequence | apparent Kd [1] [nM] | apparent Kd [2] [nM] | apparent Kd [3] [nM] | apparent Kd [4] [nM]
GGGCGCGUGGACCGGCGUGCUCCGCUCCGUCGAGGACCGGUACGGCCGCCACUCGACAUGAGGAUCACCCAUGUGUGAGCUCGCG | 55.2 | 281 |  | 
AGCAACAAGUCGGCCGCCACUCAUAUUACAUGAGGAUCACCCAUGUUUACAUCAAGGUCAUAAUAGAGGACCGGGACAGUUGCAU |  |  | 34.1 | 23.7
CGAAUAUAGACGGCCGCCACUCUACAAACAUGAGGAUCACCCAUGUUCACAUAGAGGAAACUCAUGAGGACCGGGUCAUAGGCUU |  |  | 23.4 | 20
GCCGCGGCCGCGAUACACAUGGGUAUGUAACGAGGACCGGUACGGCCGCCACUCGAGAUAAUGUACAUGAGGAUCACCCAUGUAC | 11.5 | 13.3 |  | 
GAGUAGAAGACGGCCGCCACUAAACAUGAGGAUCACCCAUGUCGUGAUCCGUUACCUAGAGUAGAUAGGACCGGGUCAUAUAGUC | 30.4 | 30.9 |  | 
AUGCAGAGCACGGCCGCCACUCCAUGUAUACAUGAGGAUCACCCAUGUAAUUUGUAUUUUUUAUAGAGGACCGGGUGAAAUGCAA |  |  | 34.3 | 18.2
AACAUACAAUAAUAGGUGGAUAUAAGGCGGCGAGGACCGGUACGGCCGCCACUCGCGUACAUGAGGAUCACCCAUGUCUGAAACU |  |  | 23.2 | 28.1
UUCUUUGACGAUCUGGGUUUACCAGAUCGACGAGGACCGGUACGGCCGCCACUCGUGUUUUCUUUACAUGAGGAUCACCCAUGUU |  |  | 16.4 | 15.6
ACGGAGAUGUCGGCCGCCACUGAACUCAUGUUCAACAUGAGGAUCACCCAUGUACCUUAGUUUAUCAGGACCGGGACAUAUACGA | 116 | 48.1 |  | 
UGGAGUAGGACGGCCGCCACUAUACAAUGUGUAUACAUGAGGAUCACCCAUGUAAUCCUCGGAGAUAGGACCGGGUCAAGUUGUG | 53.6 | 50.5 |  | 
UCCUGCAGAGCGGCCGCCACUGUAUUGCGUGAGGAUGACCCAACAUGAGGAUCACCCAUGUUGUUUAGGACCGGGCUUGCCACGA | 14.2 | 15.5 |  | 
UUAUAAGUACCGGUCCUCAGAUCCUCAUGACGAGGACCGGUACGGCCGCCACUCGAAACAUGAGGAUCACCCAUGUAAUAAUAAU | 24.2 | 21.5 |  | 
AGAUGAGUCACGGCCGCCACUCACUUCAGGUUCACCCUUGGUUAACAUGAGGAUCACCCAUGUGGGAGGACCGGGUGAUGAGCAU | 16.2 | 12.8 |  | 
AAAGCCACUUCGGCCGCCACUACAACAUGAGGAUCACCCAUGUACCUCGUGUACGGUCCGAGGAGUAGGACCGGGAAGUGGUGGA |  |  | 132 | 52.8
UAUCGUCAGACGGCCGCCACUAGAACAUGAGGAUCACCCAUGUACCCGGUCCAUUCCUCAUUAACUAGGACCGGGUCUGACGAAU | 125 | 30.2 |  | 
AGUAUUGGAAACAGUACUAGUGAUCCGGUCCGAGGACCGGUACGGCCGCCACUCGAUUUAAAUAAACAUGAGGAUCACCCAUGUA | 13.8 | 25.2 |  | 
